Assay [1] can be described thus: Immunosuppressive activity in BALB/c mouse splenic T lymphocytes assessed as inhibition of Con A-induced cell proliferation after 72 hrs by MTT assay. Format: functional, cell-based. Put shortly:
(§1)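 Splenocytes from three male BALB/c mice (7-11 weeks) at 8.0 × 10^6 cells/mL in FBS/RPMI, stimulated with LPS (B cells) or Con A (T cells) at 70% of the optimum dose from a dose-response curve. Samples were dissolved in 1.0% EtOH/medium and incubated 72 h at 37 °C in 5% CO2. MTT (5.0 mg/mL stock) was added for 4 h, formazan extracted into DMSO, and A570/630 read. Proliferation was expressed as % of no-sample control, in triplicate. IC50 came from a 7-concentration curve.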
In general terms: Tetrazolium assays rely on reduction of a dye to a coloured formazan, in cell work by metabolically active cells.

Assay [2] is described as follows: Immunosuppressive activity in BALB/c mouse splenic B lymphocytes assessed as inhibition of LPS-induced cell proliferation after 72 hrs by MTT assay. The class given is functional, cell-based. Put shortly:
as §1

≈ marks a conversion by molar mass, not a printed value.

On to `Cn1cnc([N+](=O)[O-])c1Sc1ncnc2[nH]cnc12` [AZATHIOPRINE], for which the IC50 in assay [1] and in assay [2] was 2700 ng/mL (≈ 9740 nM) each time.
Take `CN1C(=O)[C@]2(Cc3cn([C@]45C[C@@]67SS[C@@](CO)(C(=O)N6[C@H]4Nc4ccccc45)N(C)C7=O)c4ccccc34)SS[C@@]1(CO)C(=O)N2C` [CHETOMIN]: the figures for the IC50 in assay [1] and in assay [2] were 170 ng/mL (≈ 239 nM) and 90 ng/mL (≈ 127 nM), respectively.
Consider `CN1C(=O)[C@]2(Cc3cn([C@]45C[C@@]67SSS[C@@](CO)(C(=O)N6[C@H]4Nc4ccccc45)N(C)C7=O)c4ccccc34)SS[C@@]1(CO)C(=O)N2C` [CHETOSEMINUDIN A], for which the IC50 in assay [1] came out at 180 ng/mL (≈ 242 nM); in assay [2], 130 ng/mL (≈ 175 nM).
Turning to `CS[C@]1(Cc2c[nH]c3ccccc23)NC(=O)[C@](CO)(SC)N(C)C1=O` [CHETOSEMINUDIN B], the IC50 in assay [1] came to 24000 ng/mL (≈ 63200 nM).
Same read-out and setting: with `CS[C@]1(CO)NC(=O)[C@](Cc2c[nH]c3ccccc23)(SC)NC1=O` [CHETOSEMINUDIN C] the figure was more than 50000 ng/mL.
Take `C=CC[C@@H]1/C=C(\C)C[C@H](C)C[C@H](OC)[C@H]2O[C@@](O)(C(=O)C(=O)N3CCCC[C@H]3C(=O)O[C@H](/C(C)=C/[C@@H]3CC[C@@H](O)[C@H](OC)C3)[C@H](C)[C@@H](O)CC1=O)[C@H](C)C[C@@H]2OC` [TACROLIMUS ANHYDROUS]: the IC50 in assay [1] is 0.015 ng/mL (≈ 0.0187 nM); in assay [2] it was 1.6 ng/mL (≈ 1.99 nM).

What is called IC50 is the concentration at which inhibition is half-maximal.
